Experimental data taken from ChEMBL document CHEMBL4364248, “Discovery of 1,2,4-oxadiazole-Containing hydroxamic acid derivatives as histone deacetylase inhibitors potential application in cancer therapy” (Eur J Med Chem, 2019).

Columns and labels:
[1] = target: T1, Protein deacetylase HDAC6 (Homo sapiens) (UniProt Q9UBN7); test: Inhibition of recombinant full length HDAC6 (unknown origin) using Ac-peptide-AMC as substrate at 100 nM after 1 hr by fluorescence assay relative to control
T1 sequence (whole entry): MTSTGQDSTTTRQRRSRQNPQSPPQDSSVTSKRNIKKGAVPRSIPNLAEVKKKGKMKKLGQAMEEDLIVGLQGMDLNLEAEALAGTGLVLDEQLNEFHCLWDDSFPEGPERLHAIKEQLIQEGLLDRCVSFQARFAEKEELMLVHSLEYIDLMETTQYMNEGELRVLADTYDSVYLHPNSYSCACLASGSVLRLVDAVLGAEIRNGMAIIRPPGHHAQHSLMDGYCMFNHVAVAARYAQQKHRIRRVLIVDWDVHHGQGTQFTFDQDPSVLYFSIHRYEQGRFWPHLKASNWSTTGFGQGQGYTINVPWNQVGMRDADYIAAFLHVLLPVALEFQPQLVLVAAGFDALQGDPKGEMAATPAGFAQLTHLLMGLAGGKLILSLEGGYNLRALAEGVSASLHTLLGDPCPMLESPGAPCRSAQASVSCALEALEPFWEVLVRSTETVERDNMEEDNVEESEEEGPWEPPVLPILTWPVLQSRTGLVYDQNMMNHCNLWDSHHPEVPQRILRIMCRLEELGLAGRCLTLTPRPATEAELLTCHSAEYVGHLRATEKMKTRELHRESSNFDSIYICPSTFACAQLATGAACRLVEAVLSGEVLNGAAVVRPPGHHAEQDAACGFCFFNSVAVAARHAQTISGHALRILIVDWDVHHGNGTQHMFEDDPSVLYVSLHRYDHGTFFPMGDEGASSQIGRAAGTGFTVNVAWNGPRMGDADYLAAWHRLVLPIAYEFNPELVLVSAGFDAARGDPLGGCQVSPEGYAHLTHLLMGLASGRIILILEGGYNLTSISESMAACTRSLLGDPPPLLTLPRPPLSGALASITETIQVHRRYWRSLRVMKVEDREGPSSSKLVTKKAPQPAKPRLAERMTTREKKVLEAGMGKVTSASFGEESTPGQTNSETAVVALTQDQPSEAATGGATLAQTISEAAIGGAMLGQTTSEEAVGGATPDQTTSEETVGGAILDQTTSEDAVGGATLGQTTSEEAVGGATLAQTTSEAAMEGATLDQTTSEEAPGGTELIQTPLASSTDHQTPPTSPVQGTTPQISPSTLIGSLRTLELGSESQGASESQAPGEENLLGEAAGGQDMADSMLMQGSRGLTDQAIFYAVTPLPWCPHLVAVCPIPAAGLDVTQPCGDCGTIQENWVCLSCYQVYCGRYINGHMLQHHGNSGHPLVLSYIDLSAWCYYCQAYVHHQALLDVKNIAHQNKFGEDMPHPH
Procedure, shortened: (§1)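 Full-length recombinant HDAC1 or HDAC6 was incubated with compound, trypsin and Ac-peptide-AMC substrate for 1 h at room temperature. Fluorescence was read at ex 355/em 460 nm. Inhibition was calculated against the DMSO vehicle control.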

Histone deacetylase 1 = Histone deacetylase 1 (Homo sapiens, UniProt Q13547); test: Inhibition of recombinant full length HDAC1 (unknown origin) using Ac-peptide-AMC as substrate at 100 nM after 1 hr by fluorescence assay relative to control; procedure, shortened: as §1
Raji = test: Antiproliferative activity against human Raji cells after 72 hrs by MTT assay; format: functional, cell-based

Histone deacetylase 1, sequence (Q13547 whole entry): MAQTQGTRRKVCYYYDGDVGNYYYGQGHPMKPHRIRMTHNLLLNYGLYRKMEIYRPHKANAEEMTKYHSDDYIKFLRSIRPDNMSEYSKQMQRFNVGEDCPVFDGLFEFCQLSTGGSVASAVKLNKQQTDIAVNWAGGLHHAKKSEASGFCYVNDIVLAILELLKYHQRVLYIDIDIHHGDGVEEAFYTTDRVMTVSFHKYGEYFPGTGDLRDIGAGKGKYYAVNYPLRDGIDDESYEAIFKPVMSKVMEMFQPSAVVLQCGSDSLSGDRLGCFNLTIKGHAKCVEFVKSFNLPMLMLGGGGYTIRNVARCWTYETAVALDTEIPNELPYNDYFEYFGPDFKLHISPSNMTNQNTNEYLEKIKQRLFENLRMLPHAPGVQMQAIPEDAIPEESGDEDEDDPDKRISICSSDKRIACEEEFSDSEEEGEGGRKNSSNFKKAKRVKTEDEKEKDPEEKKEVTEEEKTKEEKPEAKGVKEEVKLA

| Compound | inhibition [1] | inhibition (Histone deacetylase 1) | IC50 (Raji) |
| --- | --- | --- | --- |
| O=C(Cc1ccc(OCc2nc(C3CCN(Cc4ccccc4)CC3)no2)cc1)NO | 35% | 18% | – |
| CN(Cc1nc(C2CCN(Cc3ccc(F)cc3F)CC2)no1)c1ncc(C(=O)NO)cn1 | 66% | 88% | 34.3 nM |
| Cc1ccc(CN2CCC(c3noc(CN(C)c4ncc(/C=C/C(=O)NO)cn4)n3)CC2)cc1 | 60% | 61% | 292 nM |
| Cc1cccc(CN2CCC(c3noc(CN(C)c4ncc(C(=O)NO)cn4)n3)CC2)c1 | 54% | 93% | 47.3 nM |
| CN(Cc1nc(C2CCN(Cc3ccccc3F)CC2)no1)c1ncc(C(=O)NO)cn1 | 44% | 84% | 98.6 nM |
| O=C(NO)c1ccc(OCc2nc(C3CCN(Cc4ccccc4)CC3)no2)cc1 | 66% | 29% | – |
| CN(Cc1nc(C2CCN(Cc3ccc(C#N)cc3)CC2)no1)c1ncc(C(=O)NO)cn1 | 38% | 68% | 117 nM |
| C=CCN1CCC(c2noc(COc3ccc(/C=C/C(=O)NO)cc3)n2)CC1 | 66% | 34% | – |
| O=C(/C=C/c1ccc(OCc2nc(C3CCN(Cc4ccccc4[N+](=O)[O-])CC3)no2)cc1)NO | 63% | 19% | – |
| CN(Cc1nc(C2CCN(Cc3ccc(C(F)(F)F)cc3)CC2)no1)c1ncc(C(=O)NO)cn1 | 30% | 62% | 207 nM |
| O=C(CCc1ccc(OCc2nc(C3CCN(Cc4ccccc4)CC3)no2)cc1)NO | 22% | 11% | – |
| CN(Cc1nc(C2CCN(Cc3ccccc3)CC2)no1)c1ncc(/C=C/C(=O)NO)cn1 | 55% | 65% | 547 nM |
| CN(Cc1nc(C2CCN(Cc3ccccc3)CC2)no1)c1ncc(C(=O)NO)cn1 | 63% | 96% | 27.6 nM |
| CN(Cc1nc(C2CCN(Cc3ccc(F)cc3Cl)CC2)no1)c1ncc(C(=O)NO)cn1 | 49% | 73% | 116 nM |
| N#Cc1ccccc1CN1CCC(c2noc(COc3ccc(/C=C/C(=O)NO)cc3)n2)CC1 | 65% | 36% | – |
| Cc1ccc(CN2CCC(c3noc(COc4ccc(CCC(=O)NO)cc4)n3)CC2)cc1 | 28% | 12% | – |
| CCCN1CCC(c2noc(COc3ccc(CCC(=O)NO)cc3)n2)CC1 | 13% | 5% | – |
| CN(Cc1nc(C2CCN(Cc3ccc(F)cc3)CC2)no1)c1ncc(C(=O)NO)cn1 | 65% | 92% | 22 nM |
| CN(Cc1nc(C2CCN(Cc3ccccc3Cl)CC2)no1)c1ncc(C(=O)NO)cn1 | 55% | 93% | 48.3 nM |
| CCCN1CCC(c2noc(COc3ccc(/C=C/C(=O)NO)cc3)n2)CC1 | 69% | 40% | – |
| C=CCN1CCC(c2noc(COc3ccc(CCC(=O)NO)cc3)n2)CC1 | 15% | 4% | – |

More lines, now with the values ahead:

| inhibition [1] | inhibition (Histone deacetylase 1) | IC50 (Raji) | Compound |
| --- | --- | --- | --- |
| 74% | 35% | – | O=C(/C=C/c1ccc(OCc2nc(C3CCN(Cc4ccc(F)cc4F)CC3)no2)cc1)NO |
| 68% | 31% | – | O=C(/C=C/c1ccc(OCc2nc(C3CCN(Cc4ccccc4F)CC3)no2)cc1)NO |
| 60% | 17% | – | O=C(/C=C/c1ccc(OCc2nc(C3CCN(Cc4ccc(F)c(F)c4)CC3)no2)cc1)NO |
| 71% | 35% | – | O=C(/C=C/c1ccc(OCc2nc(C3CCN(Cc4ccccc4)CC3)no2)cc1)NO |
| 76% | 32% | – | Cc1ccc(CN2CCC(c3noc(COc4ccc(/C=C/C(=O)NO)cc4)n3)CC2)cc1 |
| 68% | 14% | – | Cc1ccccc1CN1CCC(c2noc(COc3ccc(/C=C/C(=O)NO)cc3)n2)CC1 |
| 58% | 6% | – | O=C(/C=C/c1ccc(OCc2nc(C3CCN(Cc4ccc(Br)cc4)CC3)no2)cc1)NO |
| 73% | 35% | – | O=C(/C=C/c1ccc(OCc2nc(C3CCN(Cc4cccc(F)c4)CC3)no2)cc1)NO |
| 75% | 36% | – | COc1ccc(CN2CCC(c3noc(COc4ccc(/C=C/C(=O)NO)cc4)n3)CC2)cc1 |
| 73% | 25% | – | Cc1cccc(CN2CCC(c3noc(COc4ccc(/C=C/C(=O)NO)cc4)n3)CC2)c1 |
| 59% | 8% | – | O=C(/C=C/c1ccc(OCc2nc(C3CCN(Cc4ccccc4Cl)CC3)no2)cc1)NO |
| 75% | 38% | – | O=C(/C=C/c1ccc(OCc2nc(C3CCN(Cc4ccc(F)cc4)CC3)no2)cc1)NO |
